Active and inactive are the calls of the source.
Tests used:
OVCAR-4 = test: Cytotoxicity against human OVCAR4 cells by sulforhodamine B assay; format: functional; details: for TGI: read-out: pTGI (converted)
In short: (§1)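 NCI Developmental Therapeutics Program 60-cell-line human tumor panel screen, run at NCI. A single-concentration pre-screen was followed by a five-concentration dose-response in 10-fold steps. GI50 is the concentration that reduces growth of treated cells to half that of untreated control cells. TGI is the concentration that completely halts growth.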

SNB-19 [1] = test: Cytotoxicity against human SNB19 cells assessed as cell growth at 80 nM by sulforhodamine B assay relative to control; format: functional; details: read-out: Activity
SR [2] = test: Cytotoxicity against human SR cells assessed as cell growth at 8 uM by sulforhodamine B assay relative to control; format: functional; details: read-out: Activity
Mus musculus = test: Acute toxicity in athymic nude mouse assessed as mortality at 25 mg/kg, […]; format: organism-based; parameters: dose 25 mg/kg, route intraperitoneal; details: in vivo, ip, 576 h
Malme-3M = test: Cytotoxicity against human MALME-3M cells by sulforhodamine B assay; format: functional; in short: as §1
MDA-MB-231 = test: Cytotoxicity against human MDA-MB-231 cells assessed as cell growth at 8 uM by sulforhodamine B assay relative to control; format: functional; details: read-out: Activity
Fusarium sp. = test: Antimicrobial activity against Fusarium sp. by CLSI method; format: functional, organism-based
NCI-H322M [3] = test: Cytotoxicity against human NCI-H322M cells assessed as cell growth at 8 uM by sulforhodamine B assay relative to control; format: functional; details: read-out: Activity
MDA-MB-435 = test: Cytotoxicity against human MDA-MB-435 cells assessed as cell growth at 8 uM by sulforhodamine B assay relative to control; format: functional; details: read-out: Activity
TK-10 = test: Cytotoxicity against human TK10 cells by sulforhodamine B assay; format: functional; details: for TGI: read-out: pTGI (converted); in short: as §1
SR [4] = test: Cytotoxicity against human SR cells assessed as cell growth at 800 nM by sulforhodamine B assay relative to control; format: functional; details: read-out: Activity
SK-OV-3 = test: Cytotoxicity against human SKOV3 cells assessed as cell growth at 8 uM by sulforhodamine B assay relative to control; format: functional; details: read-out: Activity
ACHN = test: Cytotoxicity against human ACHN cells assessed as cell growth at 80 nM by sulforhodamine B assay relative to control; format: functional; details: read-out: Activity
In short: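 Run at NCI in the DTP 60-cell-line human tumor panel by standard procedure. Compounds were first screened at a single concentration, then tested at five tenfold-spaced concentrations. GI50 is the concentration reducing treated-cell growth to half that of untreated controls; TGI is the concentration completely halting growth.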

SK-MEL-5 = test: Cytotoxicity against human SK-MEL-5 cells assessed as cell growth at 8 nM by sulforhodamine B assay relative to control; format: functional; details: read-out: Activity
SNB-19 [5] = test: Cytotoxicity against human SNB19 cells assessed as cell growth at 8 nM by sulforhodamine B assay relative to control; format: functional; details: read-out: Activity
HT-29 = test: Cytotoxicity against human HT-29 cells by sulforhodamine B assay; format: functional
In short: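 Run by the NCI Developmental Therapeutics Program on its 60-line human tumour cell panel using the standard procedure. Compounds went through a single-concentration prescreen first, and those active by NCI criteria went on to a five-concentration growth-inhibition test. GI50 is the concentration that cuts growth of treated cells to half that of untreated control cells.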

DU-145 = test: Cytotoxicity against human DU145 cells assessed as cell growth at 80 uM by sulforhodamine B assay relative to control; format: functional; details: read-out: Activity
NCI-H322M [6] = test: Cytotoxicity against human NCI-H322M cells by sulforhodamine B assay; format: functional; in short: as §1
K562 = test: Cytotoxicity against human K562 cells assessed as cell growth at 8 uM by sulforhodamine B assay relative to control; format: functional; details: read-out: Activity
KM12 = test: Cytotoxicity against human KM12 cells by sulforhodamine B assay; format: functional; in short: as §1
MCF7 [7] = test: Cytotoxicity against human MCF7 cells assessed as cell growth at 80 uM by sulforhodamine B assay relative to control; format: functional; details: read-out: Activity
SF-539 [8] = test: Cytotoxicity against human SF539 cells assessed as cell growth at 8 nM by sulforhodamine B assay relative to control; format: functional; details: read-out: Activity
LOX IMVI = test: Antitumor activity against human LOXIMVI cells xenografted in mouse assessed as tumor cell killing at 4.7 mg/kg, ip qd for 4 days by MTT assay; format: functional, organism-based; parameters: dose 4.7 mg/kg
In short: (§2)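 Hollow-fiber assay in mice. Tumor lines were grown in RPMI-1640 with 10% FBS and 2 mM glutamine. Cells at 2 × 10^6 cells/ml were loaded into 1 mm PVDF fibers (500,000 Da cutoff), heat-sealed at 2 cm and held 24–48 h at 37 °C, 5% CO2 before implantation. Compound was given IP. Fibers were collected the day after the fourth treatment for MTT (OD 540 nm, group means). A ≥50% cut in percent net growth versus vehicle counted as positive.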

HOP-92 = test: Cytotoxicity against human HOP92 cells assessed as cell growth at 80 uM by sulforhodamine B assay relative to control; format: functional; details: read-out: Activity
SF-539 [9] = test: Cytotoxicity against human SF539 cells assessed as cell growth at 80 nM by sulforhodamine B assay relative to control; format: functional; details: read-out: Activity
OVCAR-3 = test: Antitumor activity against human OVCAR3 cells xenografted in mouse assessed as tumor cell killing at 4.7 mg/kg, ip qd for 4 days by MTT assay; format: functional, organism-based; parameters: dose 4.7 mg/kg; in short: as §2
SNB-75 = test: Cytotoxicity against human SNB75 cells assessed as cell growth at 80 uM by sulforhodamine B assay relative to control; format: functional; details: read-out: Activity
RXF 393 = test: Cytotoxicity against human RXF393 cells assessed as cell growth at 80 uM by sulforhodamine B assay relative to control; format: functional; details: read-out: Activity
RPMI-8226 = test: Cytotoxicity against human RPMI8226 cells assessed as cell growth at 800 nM by sulforhodamine B assay relative to control; format: functional; details: read-out: Activity
MCF7 [10] = test: Cytotoxicity against human MCF7 cells assessed as cell growth at 8 nM by sulforhodamine B assay relative to control; format: functional; details: read-out: Activity
OVCAR-5 = test: Cytotoxicity against human OVCAR5 cells assessed as cell growth at 8 nM by sulforhodamine B assay relative to control; format: functional; details: read-out: Activity
NCI-H460 [11] = test: Cytotoxicity against human NCI-H460 cells by sulforhodamine B assay; format: functional; in short: as §1
HCT-15 = test: Cytotoxicity against human HCT15 cells assessed as cell growth at 8 nM by sulforhodamine B assay relative to control; format: functional; details: read-out: Activity
HCC 2998 = test: Cytotoxicity against human HCC2998 cells assessed as cell growth at 800 nM by sulforhodamine B assay relative to control; format: functional; details: read-out: Activity
PC-3 [12] = test: Cytotoxicity against human PC3 cells assessed as cell growth at 8 uM by sulforhodamine B assay relative to control; format: functional; details: read-out: Activity
NCI-H460 [13] = test: Cytotoxicity against human NCI-H460 cells assessed as cell growth at 80 uM by sulforhodamine B assay relative to control; format: functional; details: read-out: Activity
PC-3 [14] = test: Cytotoxicity against human PC3 cells by sulforhodamine B assay; format: functional; in short: as §1

C/C=C1\NC(=O)[C@H](Cc2ccccc2)NC(=O)[C@@H](C(C)C)NC(=O)[C@@H]([C@@H](C)CC)NC(=O)[C@H](NC(=O)[C@H](NC(=O)[C@H](CCCNCc2ccc(F)c(C)c2)NC(=O)[C@H]2CCCN2C(=O)[C@H](NC(=O)[C@@H](NC(=O)[C@@H](NC(=O)[C@H](NC(=O)CCCC(C)C)C(C)C)[C@@H](C)O)C(C)C)C(C)C)[C@@H](C)CC)[C@@H](C)OC(=O)[C@H](C(C)C)NC1=O
GI50 (OVCAR-4): 269 nM
TGI (OVCAR-4): 955 nM
growth at 0.08 µM (SNB-19 [1]): 96%
growth at 8 µM (SR [2]): -50%
Activity (Mus musculus): Toxic
GI50 (Malme-3M): 1480 nM
growth at 8 µM (MDA-MB-231): -55%
Activity (Fusarium sp.): Active
growth at 8 µM (NCI-H322M [3]): -95%
growth at 8 µM (MDA-MB-435): -95%
GI50 (TK-10): 1480 nM
TGI (TK-10): 2880 nM
growth at 0.8 µM (SR [4]): 98%
growth at 8 µM (SK-OV-3): -96%
growth at 0.08 µM (ACHN): 100%
growth at 0.008 µM (SK-MEL-5): 99%
growth at 0.008 µM (SNB-19 [5]): 99%
GI50 (HT-29; read-out: GI50): 164 nM
GI50 (HT-29; read-out: pGI50 (converted)): 162 nM
growth at 80 µM (DU-145): -91%
LC50 (NCI-H322M [6]): 457 nM
GI50 (NCI-H322M [6]; read-out: GI50): 131 nM
TGI (NCI-H322M [6]; read-out: TGI): 244 nM
GI50 (NCI-H322M [6]; read-out: pGI50 (converted)): 132 nM
TGI (NCI-H322M [6]; read-out: pTGI (converted)): 245 nM
growth at 8 µM (K562): -43%
GI50 (KM12; read-out: GI50): 155 nM
TGI (KM12; read-out: TGI): 328 nM
GI50 (KM12; read-out: pGI50 (converted)): 155 nM
TGI (KM12; read-out: pTGI (converted)): 331 nM
growth at 80 µM (MCF7 [7]): 3%
growth at 0.008 µM (SF-539 [8]): 105%
Activity (LOX IMVI): inactive
growth at 80 µM (HOP-92): -91%
growth at 0.08 µM (SF-539 [9]): 104%
Activity (OVCAR-3): inactive
growth at 80 µM (SNB-75): -19%
growth at 80 µM (RXF 393): -79%
growth at 0.8 µM (RPMI-8226): 59%
growth at 0.008 µM (MCF7 [10]): 95%
growth at 0.008 µM (OVCAR-5): 107%
GI50 (NCI-H460 [11]): 1510 nM
growth at 0.008 µM (HCT-15): 100%
growth at 0.8 µM (HCC 2998): -47%
growth at 8 µM (PC-3 [12]): -95%
growth at 80 µM (NCI-H460 [13]): 2%
LC50 (PC-3 [14]): 708 nM
GI50 (PC-3 [14]; read-out: GI50): 165 nM
TGI (PC-3 [14]; read-out: TGI): 342 nM
GI50 (PC-3 [14]; read-out: pGI50 (converted)): 166 nM
TGI (PC-3 [14]; read-out: pTGI (converted)): 339 nM

C/C=C1\NC(=O)[C@H](Cc2ccccc2)NC(=O)[C@@H](C(C)C)NC(=O)[C@@H]([C@@H](C)CC)NC(=O)[C@H](NC(=O)[C@H](NC(=O)[C@H](CCCNCc2ccc(N3CCOCC3)cc2)NC(=O)[C@H]2CCCN2C(=O)[C@H](NC(=O)[C@@H](NC(=O)[C@@H](NC(=O)[C@H](NC(=O)CCCC(C)C)C(C)C)[C@@H](C)O)C(C)C)C(C)C)[C@@H](C)CC)[C@@H](C)OC(=O)[C@H](C(C)C)NC1=O
GI50 (OVCAR-4): 1230 nM
TGI (OVCAR-4): 2820 nM
growth at 0.08 µM (SNB-19 [1]): 102%
growth at 8 µM (SR [2]): 15%
Activity (Mus musculus): Toxic
GI50 (Malme-3M): 1700 nM
TGI (Malme-3M; read-out: pTGI (converted)): 3160 nM
growth at 8 µM (MDA-MB-231): 20%
Activity (Fusarium sp.): Active
growth at 8 µM (NCI-H322M [3]): -84%
growth at 8 µM (MDA-MB-435): -88%
GI50 (TK-10): 1480 nM
LC50 (TK-10): 5370 nM
TGI (TK-10): 2820 nM
growth at 0.8 µM (SR [4]): 103%
growth at 8 µM (SK-OV-3): -87%
growth at 0.08 µM (ACHN): 102%
growth at 0.008 µM (SK-MEL-5): 105%
growth at 0.008 µM (SNB-19 [5]): 95%
GI50 (HT-29; read-out: GI50): 224 nM
GI50 (HT-29; read-out: pGI50 (converted)): 224 nM
growth at 80 µM (DU-145): -73%
GI50 (NCI-H322M [6]; read-out: GI50): 133 nM
TGI (NCI-H322M [6]; read-out: TGI): 264 nM
GI50 (NCI-H322M [6]; read-out: pGI50 (converted)): 132 nM
TGI (NCI-H322M [6]; read-out: pTGI (converted)): 263 nM
growth at 8 µM (K562): 37%
LC50 (KM12): > 75900 nM
GI50 (KM12; read-out: GI50): 201 nM
GI50 (KM12; read-out: pGI50 (converted)): 200 nM
growth at 80 µM (MCF7 [7]): 6%
growth at 0.008 µM (SF-539 [8]): 101%
Activity (LOX IMVI): inactive
growth at 80 µM (HOP-92): -62%
growth at 0.08 µM (SF-539 [9]): 101%
Activity (OVCAR-3): inactive
growth at 80 µM (SNB-75): -7%
growth at 80 µM (RXF 393): -27%
growth at 0.8 µM (RPMI-8226): 76%
growth at 0.008 µM (MCF7 [10]): 102%
growth at 0.008 µM (OVCAR-5): 97%
GI50 (NCI-H460 [11]): 2000 nM
CC50 (NCI-H460 [11]; read-out: pLC50 (the source's name) (converted)): > 75900 nM
growth at 0.008 µM (HCT-15): 98%
growth at 0.8 µM (HCC 2998): 6%
growth at 8 µM (PC-3 [12]): -91%
growth at 80 µM (NCI-H460 [13]): 2%
LC50 (PC-3 [14]): 741 nM
GI50 (PC-3 [14]; read-out: GI50): 156 nM
TGI (PC-3 [14]; read-out: TGI): 340 nM
GI50 (PC-3 [14]; read-out: pGI50 (converted)): 155 nM
TGI (PC-3 [14]; read-out: pTGI (converted)): 339 nM
